Calls of active or inactive are those of the source. The rule behind the calls is not given here.
What was measured:
[1] = Inhibition of recombinant Candida albicans SAP2 using Dabcyl-Arg-Lys-Pro-Ala-Leu-Phe-Phe-Arg-Leu-Glu (EDANS)-Arg-OH as substrate incubated for 30 mins followed by substrate addition and measured after 30 mins by spectrophotometry
Candida albicans [2] = assay: Inhibition of recombinant Candida albicans SAP2 at 100 uM using Dabcyl-Arg-Lys-Pro-Ala-Leu-Phe-Phe-Arg-Leu-Glu (EDANS)-Arg-OH as substrate incubated for 30 mins followed by substrate addition and measured after 30 mins by spectrophotometry relative to control; settings: time 60.0 min
How it was run: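 FRET assay with purified expressed C. albicans SAP2 in 50 mM sodium citrate, 50 mM NaCl, pH 4.5. Compound (diluted in DMSO) was preincubated with enzyme 30 min before adding the Dabcyl/EDANS peptide substrate (18.75 μM solution in DMSO). Reaction ran 30 min at 30 °C, then fluorescence was read at ex 340, em 485 nm. Pepstatin A was the positive control.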

Candida albicans [3] = assay: Antibiofilm activity against azole resistant Candida albicans 0304103 assessed as inhibition of biofilm formation incubated for 24 hrs by XTT-dye based assay; format: functional, organism-based; settings: dose 4-64 µg/ml
How it was run: (§1)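 Cell suspensions (1.0 × 10^5 CFU/mL) were adhered for 90 min at 37°C, then rinsed three times with PBS. Compounds were added at a range of concentrations from 2 mg/mL DMSO stocks, with fluconazole as the positive control. Plates were cultured 24 h at 37°C, and biofilm was measured semi-quantitatively by XTT reduction.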

Candida tropicalis [4] = assay: Antibiofilm activity against azole resistant Candida tropicalis 10186 assessed as inhibition of biofilm formation incubated for 24 hrs by XTT-dye based assay; format: functional, organism-based; settings: dose 4-64 µg/ml; how it was run: as §1
Candida tropicalis [5] = assay: Antibiofilm activity against azole resistant Candida tropicalis 10186 assessed as inhibition of biofilm formation at 64 ug/ml incubated for 24 hrs by XTT-dye based assay relative to control; format: functional; how it was run: as §1
Candida albicans [6] = assay: Antibiofilm activity against azole resistant Candida albicans 0304103 assessed as inhibition of biofilm formation at 0.5 ug/ml in presence of fluconazole incubated for 24 hrs by XTT-dye based assay; format: functional, organism-based; settings: dose 0.5 µg/ml
Candida albicans [7] = assay: Antibiofilm activity against azole resistant Candida albicans 0304103 assessed as inhibition of biofilm formation at 32 ug/ml in presence of fluconazole incubated for 24 hrs by XTT-dye based assay relative to control; format: functional
Candida albicans [8] = assay: Inhibition of hyphal formation in azole resistant Candida albicans 0304103 at 128 ug/ml incubated for 3 hrs by microscopic imaging analysis; format: functional
How it was run: (§2)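 Yeast cells (1.0 × 10^5 CFU/mL) were exposed to a range of compound concentrations, with fluconazole as the positive drug. Plates were incubated at 37°C for 3 h (C. albicans 0304103 and SC5314) or 7 h (C. tropicalis 10186). Hyphal growth was then observed and photographed by microscopy.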

Candida albicans [9] = assay: Inhibition of hyphal formation in azole sensitive Candida albicans SC5314 at 128 ug/ml incubated for 3 hrs by microscopic imaging analysis; format: functional; how it was run: as §2
Candida albicans [10] = assay: Inhibition of hyphal formation in azole resistant Candida albicans 0304103 at 4 to 32 ug/ml incubated for 3 hrs by microscopic imaging analysis; format: functional, organism-based; settings: dose 4-32 µg/ml; how it was run: as §2
Candida albicans [11] = assay: Inhibition of hyphal formation in azole sensitive Candida albicans SC5314 at 4 to 32 ug/ml incubated for 3 hrs by microscopic imaging analysis; format: functional, organism-based; settings: dose 4-32 µg/ml; how it was run: as §2
Candida tropicalis [12] = assay: Inhibition of hyphal formation in azole resistant Candida tropicalis 10186 at 4 to 16 ug/ml incubated for 7 hrs by microscopic imaging analysis; format: functional, organism-based; settings: dose 4-16 µg/ml; how it was run: as §2
Candida tropicalis [13] = assay: Inhibition of hyphal formation in azole resistant Candida tropicalis 10186 at 64 ug/ml incubated for 7 hrs by microscopic imaging analysis; format: functional; how it was run: as §2
Candida albicans [14] = assay: Downregulation of SAP2 in azole resistant Candida albicans 0304103 at 64 ug/ml by qRT-PCR analysis; format: functional; settings: dose 64.0 µg/ml
Candida albicans [15] = assay: Downregulation of ECE2 in azole resistant Candida albicans 0304103 at 64 ug/ml by qRT-PCR analysis; format: functional; settings: dose 64.0 µg/ml
Candida albicans [16] = assay: Downregulation of ALS3 in azole resistant Candida albicans 0304103 at 64 ug/ml by qRT-PCR analysis; format: functional; settings: dose 64.0 µg/ml
Candida albicans [17] = assay: Downregulation of EFG1 in azole resistant Candida albicans 0304103 at 64 ug/ml by qRT-PCR analysis; format: functional; settings: dose 64.0 µg/ml
Candida albicans [18] = assay: Upregulation of CPH1 in azole resistant Candida albicans 0304103 at 64 ug/ml by qRT-PCR analysis; format: functional; settings: dose 64.0 µg/ml
Candida albicans [19] = assay: Upregulation of TEC1 in azole resistant Candida albicans 0304103 at 64 ug/ml by qRT-PCR analysis; format: functional; settings: dose 64.0 µg/ml
Candida albicans [20] = assay: Antifungal activity against azole resistant Candida albicans 0304103 infected in ICR mouse assessed as reduction in fungal burden in kidney at 10 mg/kg, ip administered for 4 days; format: functional, organism-based; settings: time 4.0 day
How it was run: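 Female ICR mice (20–25 g) were immunosuppressed with cyclophosphamide, 100 mg/kg ip in saline. After 24 h they were infected iv with 0.2 mL of 1×10^5 CFU/mL cells. Starting 24 h after infection, mice (4 per group) received the drug ip once daily for four days; controls received saline or fluconazole 10 mg/kg. Kidneys were homogenized and plated on YPD at 30°C for log10 CFU.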

## Cc1ccc(CN2C(=O)/C(=C/c3ccc(OCC(=O)O)cc3OCC(=O)O)c3ccc(-c4ccc(C)cc4)cc32)cc1
[1]
  IC50: 920 nM
Candida albicans [2]
  inhibition: 100%
Candida albicans [3]
  inhibition: Dose-dependent effect
Candida tropicalis [4]
  inhibition: Dose-dependent effect
Candida tropicalis [5]
  inhibition at 64 µg/mL: > 50%
Candida albicans [6]
  inhibition: Active
Candida albicans [7]
  inhibition at 32 µg/mL: 90%
Candida albicans [8]
  inhibition at 128 µg/mL: 100%
Candida albicans [9]
  inhibition at 128 µg/mL: 100%
Candida albicans [10]
  inhibition: inactive
Candida albicans [11]
  inhibition: inactive
Candida tropicalis [12]
  inhibition: Active
Candida tropicalis [13]
  inhibition at 64 µg/mL: 100%
Candida albicans [14]
  Activity: Active
Candida albicans [15]
  Activity: Active
Candida albicans [16]
  Activity: Active
Candida albicans [17]
  Activity: Active
Candida albicans [18]
  Activity: Active
Candida albicans [19]
  Activity: Active
Candida albicans [20]
  Activity: Active
